procasp7 counter: procaspase-7 activators, primary screen, counter-screen for procaspase-3 activator project, biochemical, absorbance, HTS, human | recombinant procaspase-7, Ac-DEVD-pNA absorbance 405 nm; D23A/D198A/D206A triple mutant, cannot self-cleave; scale: DMSO 0, 5 µM enzyme 100 | activation, % at 8.5 µM | Caspase-7 (Homo sapiens), P55210 | AID 463210, 2010 | 330,000 tested, 0.093% active;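 active means percent activation above the screen-wide mean plus 3 SD, cut at about 25% in these data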
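Assay system: Uncleavable procaspase-7 mutant enzyme / Input: 2 µM procaspase-7 mutant as dispensed / Dosing: single nominal 8.5 µM compound dose, 0.8% DMSO final / Timing: 1 h enzyme–compound preincubation and 2 h substrate reaction, both 25 °C / Detection: p-Nitroaniline absorbance at 405 nm, read at 0 and 120 min / Replication: singlicate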
IDE act: human IDE activators in live cells, primary screen, fluorescence polarization, HEK cells, FAbeta-B substrate; Insulin-degrading enzyme (Homo sapiens), P14735; FAbeta-B cleavage; 0% vehicle, 100% cell-free pure enzyme wells; activation, % at 5.96 µM; 340,000 tested, 0.073% active;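 active means activation above the mean of all tested compounds plus 3 SD, set per screening campaign, cut at about 17% in these data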
IDE cell inh: human IDE inhibitors in live cells, primary screen, fluorescence polarization, HEK cells, FAbetaB substrate; 320,000 tested, 0.41% active; FAbetaB cleavage; inhibition, % at 5.59 µM; AID 434962, 2010;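 active means percent inhibition above the average of all tested compounds plus 3 SD, set per screening campaign, cut at about 16% in these data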;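 further: IDE supplied by intact live HEK cells; FP after avidin binding of uncleaved biotin substrate so inhibition keeps polarization high; 0% = DMSO wells and 100% = 60 µM reference IDE inhibitor Ii1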
PHOSPHO1 block: PubChem AID 1565. Phosphoethanolamine/phosphocholine phosphatase (Homo sapiens), Q8TCT1. recombinant PHOSPHO1, absorbance phosphatase assay. inhibition, % at 13.3 µM. 290,000 tested, 1.1% active; in the data active means inhibition above about 60%
Target sequence (Q8TCT1 whole entry, looked up): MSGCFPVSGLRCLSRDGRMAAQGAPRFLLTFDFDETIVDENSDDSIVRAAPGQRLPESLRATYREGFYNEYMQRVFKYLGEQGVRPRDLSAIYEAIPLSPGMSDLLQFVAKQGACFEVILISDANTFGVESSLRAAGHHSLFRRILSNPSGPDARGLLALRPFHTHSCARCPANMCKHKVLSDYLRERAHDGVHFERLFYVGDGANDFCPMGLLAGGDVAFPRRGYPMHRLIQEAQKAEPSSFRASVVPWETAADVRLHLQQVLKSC
UBC13 inh: UBC13 polyubiquitin chain formation inhibitors, primary screen, biochemical, TR-FRET, uHTS | inhibition, % at 20 µM | 330,000 tested, 0.47% active | AID 485273, 2010; in the data active means inhibition above about 45%, passing the limit was not always enough
Target sequence (P61088 whole entry, looked up): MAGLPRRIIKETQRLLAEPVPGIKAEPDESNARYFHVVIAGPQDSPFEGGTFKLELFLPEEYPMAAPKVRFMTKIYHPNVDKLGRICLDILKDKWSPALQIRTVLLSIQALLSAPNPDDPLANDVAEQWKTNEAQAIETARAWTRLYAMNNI
proCasp3 act: activators of human procaspase-3 D3A mutant, primary screen, biochemical, absorbance, PC-3 D3A mutant, single concentration; activation, % at 8.5 µM; AID 463141, 2010; Caspase-3 (Homo sapiens), P42574; recombinant procaspase-3 D3A, Ac-DEVD-pNA absorbance 405 nm; 330,000 tested, 0.11% active;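 active means activation above the mean of all tested compounds plus 3 SD, cut at about 21% in these data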;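 further: 0% = DMSO alone and 100% = DMSO wells spiked with extra 5 µM PC-3 D3A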
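Test system: Procaspase-3 D3A mutant, all three cleavage aspartates alanine | Dosing: Single dose, 8.5 µM nominal compound, 0.8% DMSO | Schedule: 1 h preincubation, 2 h reaction | Technique: 405 nm absorbance of p-nitroaniline, reads at 0 and 120 min | Repeats: One well per compound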
Starred values were filed as active, the others as inactive; i = inactive; · = no result given. Shown are actives, neighbours in structure and some others; about 1.9% of the full set was active somewhere.

SMILES	procasp7 counter	IDE act	IDE cell inh	PHOSPHO1 block	UBC13 inh	proCasp3 act
C=CCNc1nc(-c2ccc(OC)cc2OC)cs1	-2	0	3	61*	7	-12
CCCc1c(C(=O)N/N=C/c2cccc3ccccc23)nnn1-c1nonc1N	-4	-4	7	62*	-6	2
Cc1ccc(S(=O)(=O)NC(C)(C)C)cc1C(=O)OC(C)C(=O)NC1CC1 (stereo unspecified)	4	3	0	·	2	6
Cc1ccc(-n2c(N)c(C(N)=O)sc2=S)c(C)c1	-16	-3	7	88*	6	-13
O=C1CC(Cc2ccc(Br)cc2)C(=O)N1c1ccccc1 (stereo unspecified)	11	6	-1	-32	6	2
O=C(NC(=S)NNC(=O)c1cccs1)c1ccc(Br)o1	-20	-2	-6	94*	-20	2
COc1ccc(NC(=O)Cn2nnc(C(=O)NCc3ccc4c(c3)OCO4)c2N)c(OC)c1	-3	4	1	43	2	4
CCOc1cccc(-c2nnc3sc(-c4ccco4)nn23)c1	8	4	2	64*	4	1
CN(C)CCCN(C(=O)CCSc1ccccc1)c1nc2cc3c(cc2s1)OCO3	-7	43*	3	23	20	-5
NC(CCCCc1ccccc1)c1cccc2ccccc12 (stereo unspecified)	-2	·	-5	·	54*	-2
O=C(Nc1nc2c(s1)CCCC2)C1CCCN1C(=O)c1cccs1 (stereo unspecified)	-4	2	10	95*	5	-6
CCOC(=O)Cn1c(=O)cc(C)c2cccc(C)c21	5	5	0	24	4	5
C=CCn1c(-c2cccc3ccccc23)n[nH]c1=S	-14	2	4	95*	10	1
CCc1cc(Cn2nc(-c3ccccc3)cc2C(=O)NCc2cccc(Br)c2)on1	8	1	0	·	6	1
COc1ccccc1C1C=C(c2ccc(Cl)cc2)Nc2nc(NS(C)(=O)=O)nn21 (stereo unspecified)	-10	·	9	0	19	4
C#CCOc1ccc(/C=C2\SC(=S)N(Cc3cccnc3)C2=O)cc1	-7	3	-1	-3	-6	0
CC(C)(C)c1cn(-c2ccc(Cl)cc2)c(=S)[nH]1	-18	-8	2	74*	-3	-9
Cn1c(SCC(=O)NCc2cccs2)nnc1-c1ccncc1	1	7	-1	69*	4	5
CC(=O)Cc1nsc(NC(=O)c2cccc(F)c2)n1	5	2	0	11	8	5
O=c1c2ccccc2nc(-c2ccc([N+](=O)[O-])cc2)n1O	-2	1	0	61*	-2	6
CN(C)/C=C1\C=C2C(=O)c3ccccc3N2C1=O	-16	46*	12	-12	i	-14
CC(=O)OCCn1c2nc(=O)[nH]c(=O)c-2nc2cc(C)c(C)cc21	·	75*	·	-32	-214	·
Cc1cccc(C)c1NC(=O)COC(=O)[C@@H]1CCCN1C(=O)c1cccs1	0	0	-3	·	4	7
CCN(CC)CCCNC(=O)c1cc2c(-c3ccc(Cl)cc3)nn(C)c2s1	0	2	2	19	39	5
Cc1cc2oc(=O)cc(CN3CCCCC3)c2cc1O	9	7	0	61*	2	5
SMILES	procasp7 counter	IDE act	IDE cell inh	PHOSPHO1 block	UBC13 inh	proCasp3 act
O=C(Cc1ccc(-c2ccccc2)cc1)Nc1ncccc1O	-6	3	0	36	-2	4
Cc1ccc(C2NC(=O)c3c(sc(C)c3C)N2)c(O)c1 (stereo unspecified)	0	1	5	104*	15	-5
COc1ccc(-c2nnc3sc(C4CCCCC4)nn23)cc1OC	2	1	-5	14	6	2
Cc1ccc(NC(=S)Nc2cccc(-c3n[nH]c(=S)o3)c2)cc1	-9	0	-1	-85	-7	-8
CCn1c(C)c(C(C)=O)c(N2CCN(c3cccc(Cl)c3)CC2)nc1=S	-5	-1	1	76*	-4	7
CN1CCN(C(=O)CCCN2C(=O)/C(=C/c3ccc(Cl)cc3)SC2=S)CC1	-19	-6	4	·	14	-7
C=CCn1c(O)c(C2=c3ccccc3=NC2=O)sc1=Nc1ccc(O)cc1	-16	19*	-7	8	-49	0
CC(CCc1ccccc1)NCc1cccc2ccccc12 (stereo unspecified)	2	8	-3	19	8	-3
Nc1c(C=C2C=CC(=O)C=C2)c(=O)nc2sc(CC(=O)N3CCCCC3)nn12	-3	2	3	18	-12	3
CN(Cc1ccccc1)C(=O)COc1cccnc1[N+](=O)[O-]	2	1	-3	42	7	4
Cc1cc(C)nc(NC(=O)/C=C/c2ccccc2Cl)n1	3	3	-2	18	0	-7
C=C(C)COc1ccc(-c2nc(N)ncc2-c2ccc(Cl)cc2)c(O)c1	5	6	-2	·	1	7
Clc1ccc2nc(CSc3nnc4ccccn34)cn2c1	6	0	2	60*	-2	0
O=C(CCC1CCCN(C(=O)c2ccc3[nH]ccc3c2)C1)N1CCN(c2ccccn2)CC1 (stereo unspecified)	-12	4	-2	64*	-3	7
CCOC(=O)C1(Cc2ccccc2)CCCN(CCCn2cccn2)C1 (stereo unspecified)	4	-2	1	64*	2	10
COc1ccc(C(=O)Oc2ccc3oc(=O)sc3c2)cc1	-19	-10	12	94*	3	-14
COc1ccc(NC(=O)COc2ccccc2Cc2ccccc2)cc1S(=O)(=O)N1CCOCC1	·	2	·	·	-3	·
FC(F)Sc1ccc(N=C2NN=C(c3ccc4c(c3)OCCO4)CS2)cc1	-10	-2	-4	64*	-20	-10
Cn1c(-c2sc3ccccc3c2Cl)n[nH]c1=S	-22	-2	3	94*	5	-21
CCOc1ccc2nc(NC(=O)CSc3nc4c(c(=O)n(C)c(=O)n4C)n3C(C)C)sc2c1	10	-2	-3	4	-3	0
CC(C)(C)c1ccc(/C=N/NC(=S)NCc2ccccc2)cc1	3	5	1	-18	2	7
CCCOCC(O)CCc1n[nH]c(=S)n1-c1ccccc1 (stereo unspecified)	-18	3	1	47	-1	-7

Screens: PubChem, several laboratories
